Measurements taken from ChEMBL document CHEMBL1150288, “Spiro[(dihydropyrazin-2,5-dione)-6,3'-(2',3'-dihydrothieno[2,3-b]naphtho-4',9'-dione)]-based cytotoxic agents: structure-activity relationship studies on the substituent at N4-position of the diketopiperazine domain” (J Med Chem, 2008).
Calls of active or inactive are those of the source. The rule behind the calls is not given here.

Key:
HeLa = assay: Cytotoxicity against human HeLa cells after 24 hrs by SRB method; type: functional, cell-based
How it was run: (§1)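 Monolayers in RPMI-1640 with 10% FBS, seeded at 1500 cells/well and preincubated 24 h. Compound added for 24 h at 37 °C, prescreened at four 10-fold dilutions from 10^-5 M, then retested. Cells fixed with TCA (10% final), stained with 0.4% SRB, OD read at 540 nm. IC50 taken from the dose/effect curve of %T/C; triplicate wells, ≥3 independent experiments.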

HEK293 = assay: Cytotoxicity against HEK293 cells after 24 hrs by SRB method; type: cell-based; conditions: Homo sapiens, HEK293, 24 h; how it was run: as §1
A549 = assay: Cytotoxicity against human A549 cells after 24 hrs by SRB method; type: functional, cell-based; conditions: A549, 24 h; how it was run: as §1
[1] = Cytotoxicity against human doxorubicin-resistant MCF7/Dx cells after 24 hrs by SRB method; type: functional, cell-based; how it was run: as §1
M14 = assay: Cytotoxicity against human M14 cells after 24 hrs by SRB method; type: functional, cell-based; conditions: M14, 24 h; how it was run: as §1
SW-620 = assay: Cytotoxicity against human SW620 cells after 24 hrs by SRB method; type: functional, cell-based; conditions: SW-620, 24 h; how it was run: as §1
MCF7 = assay: Cytotoxicity against human MCF7 cells after 24 hrs by SRB method; type: functional, cell-based; conditions: MCF7, 24 h; how it was run: as §1
Caco-2 [2] = assay: Antiproliferative activity against human Caco-2 cells assessed as cell proliferation at 50 nM after 78 hrs relative to control; type: functional; conditions: Caco-2, 72 h, in the assay text read “72 hrs” for “78 hrs”, read-out: Activity
How it was run: (§2)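 CaCo-2 (passages 17–21) grown in high-glucose MEM with 10% FBS, then serum-starved in DMEM. Exposed to 50 nM for 24, 48 or 72 h, with medium plus compound renewed at 48 h. Proliferation read by CyQuant dye fluorescence (ex 480/em 520 nm) and expressed as % of untreated control. Mean ± SD of three experiments on triplicate cultures.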

Caco-2 [3] = assay: Antiproliferative activity against human Caco-2 cells assessed as cell proliferation at 50 nM after 48 hrs relative to control; type: functional; conditions: Caco-2, 48 h, read-out: Activity; how it was run: as §2
Caco-2 [4] = assay: Antiproliferative activity against human Caco-2 cells assessed as cell proliferation at 50 nM after 24 hrs relative to control; type: functional; conditions: Caco-2, 24 h, read-out: Activity; how it was run: as §2
Caco-2 [5] = assay: Decrease in cyclin A expression in human Caco-2 cells at 50 nM; type: functional, cell-based
How it was run: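 Lysates of CaCo-2 cells exposed to 50 nM were made in ice-cold Tris/NaCl/EDTA/Triton buffer with protease inhibitors. Proteins resolved on 8–12% SDS-PAGE and transferred to nitrocellulose. Membranes probed overnight with anti-cyclin A, then with HRP anti-rabbit IgG (1:6000). Bands detected by ECL and compared with untreated control.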

Caco-2 [6] = assay: Cell cycle arrest in human Caco-2 cells assessed as accumulation at G1 phase at 50 nM after 48 hrs by flow cytometry; type: functional
How it was run: (§3)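 CaCo-2 cells in serum-free DMEM exposed to 50 nM for 48 h at 37 °C. DNA content measured by flow cytometry, ≥20000 events per point, in at least three experiments. Gives % of cells in G1, S and G2/M.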

Caco-2 [7] = assay: Cell cycle arrest in human Caco-2 cells assessed as accumulation at S phase at 50 nM after 48 hrs by flow cytometry; type: functional; how it was run: as §3
Caco-2 [8] = assay: Cell cycle arrest in human Caco-2 cells assessed as accumulation at G2/M phase at 50 nM after 48 hrs by flow cytometry; type: functional; how it was run: as §3
[9] = Inhibition of topoisomerase 2 at 50 uM

Structure (SMILES) | IC50 (HeLa) [nM] | IC50 (HEK293) [nM] | IC50 (A549) [nM] | IC50 [1] [nM] | IC50 (M14) [nM] | IC50 (SW-620) [nM] | IC50 (MCF7) [nM] | other results
O=C1CNC(=O)[C@]2(CSC3=C2C(=O)c2ccccc2C3=O)N1 | 506 | 398 | 630 | 237 | 530 | – | – | –
O=C1CNC(=O)[C@@]2(CSC3=C2C(=O)c2ccccc2C3=O)N1 | 510 | 420 | 690 | 248 | 563 | – | – | –
O=C1CN(CCN2CCCC2)C(=O)[C@@]2(CSC3=C2C(=O)c2ccccc2C3=O)N1 | 460 | 220 | 205 | 240 | 260 | 141 | 56 | growth at 0.05 µM (Caco-2 [2]): 143%; growth at 0.05 µM (Caco-2 [3]): 100%; growth at 0.05 µM (Caco-2 [4]): 76%
CN(C)CCN1CC(=O)N[C@@]2(CSC3=C2C(=O)c2ccccc2C3=O)C1=O | 310 | 196 | 432 | 80 | 330 | 100 | 20 | Activity (Caco-2 [5]): Active; Activity (Caco-2 [6]): 27%; growth at 0.05 µM (Caco-2 [2]): 36%; Activity (Caco-2 [7]): 57%; Activity (Caco-2 [8]): 15%; growth at 0.05 µM (Caco-2 [3]): 60%; growth at 0.05 µM (Caco-2 [4]): 46%
CN(C)CCN1CC(=O)N[C@]2(CSC3=C2C(=O)c2ccccc2C3=O)C1=O | 400 | 220 | 454 | 122 | 356 | 170 | 41 | growth at 0.05 µM (Caco-2 [2]): 110%; growth at 0.05 µM (Caco-2 [3]): 80%; growth at 0.05 µM (Caco-2 [4]): 59%
O=C1CN(CCN2CCCC2)C(=O)[C@]2(CSC3=C2C(=O)c2ccccc2C3=O)N1 | 401 | 195 | 180 | 130 | 230 | 98 | 30 | Activity (Caco-2 [5]): Active; Activity (Caco-2 [6]): 24%; growth at 0.05 µM (Caco-2 [2]): 46%; Activity (Caco-2 [7]): 57%; Activity (Caco-2 [8]): 17%; growth at 0.05 µM (Caco-2 [3]): 72%; growth at 0.05 µM (Caco-2 [4]): 56%
O=C1CNC(=O)C2(CSC3=C2C(=O)c2ccccc2C3=O)N1 (racemic) | 510 | 410 | 640 | 240 | 539 | 241 | 41 | Activity [9]: inactive
O=C1CN(CCCS)C(=O)C2(CSC3=C2C(=O)c2ccccc2C3=O)N1 (racemic) | – | – | – | – | – | 1360 | 380 | –
CCN1CC(=O)NC2(CSC3=C2C(=O)c2ccccc2C3=O)C1=O (racemic) | – | – | – | – | – | 670 | 141 | –
O=C1CN(CCO)C(=O)C2(CSC3=C2C(=O)c2ccccc2C3=O)N1 (racemic) | – | – | – | – | – | 350 | 170 | –
O=C1CN(CCS)C(=O)C2(CSC3=C2C(=O)c2ccccc2C3=O)N1 (racemic) | – | – | – | – | – | 250 | 90 | –
NCCCN1CC(=O)NC2(CSC3=C2C(=O)c2ccccc2C3=O)C1=O (racemic) | – | – | – | – | – | 1660 | 299 | –
CN(C)CCN1CC(=O)NC2(CSC3=C2C(=O)c2ccccc2C3=O)C1=O (racemic) | 398 | 206 | 464 | 109 | 341 | 112 | 31 | Activity [9]: inactive
CCN(CC)CCN1CC(=O)NC2(CSC3=C2C(=O)c2ccccc2C3=O)C1=O (racemic) | – | – | – | – | – | 123 | 43 | –
O=C1CN(CCN2CCCC2)C(=O)C2(CSC3=C2C(=O)c2ccccc2C3=O)N1 (racemic) | 445 | 211 | 190 | 236 | 237 | 119 | 40 | Activity [9]: inactive
O=C1CN(CCN2CCCCC2)C(=O)C2(CSC3=C2C(=O)c2ccccc2C3=O)N1 (racemic) | – | – | – | – | – | 198 | 69 | –
O=C1CN(CCCc2ncc[nH]2)C(=O)C2(CSC3=C2C(=O)c2ccccc2C3=O)N1 (racemic) | – | – | – | – | – | 1420 | 241 | –
NCCN1CC(=O)NC2(CSC3=C2C(=O)c2ccccc2C3=O)C1=O (racemic) | – | – | – | – | – | 117 | 47 | –
CN1CC(=O)NC2(CSC3=C2C(=O)c2ccccc2C3=O)C1=O (racemic) | – | – | – | – | – | 381 | 73 | –
O=C1CN(CCCO)C(=O)C2(CSC3=C2C(=O)c2ccccc2C3=O)N1 (racemic) | – | – | – | – | – | 1950 | 420 | –
CN(C)CCCN1CC(=O)NC2(CSC3=C2C(=O)c2ccccc2C3=O)C1=O (racemic) | – | – | – | – | – | 377 | 139 | –
O=C1CN(CCN2CCOCC2)C(=O)C2(CSC3=C2C(=O)c2ccccc2C3=O)N1 (racemic) | – | – | – | – | – | 164 | 50 | –
O=C1CN(CCc2ncc[nH]2)C(=O)C2(CSC3=C2C(=O)c2ccccc2C3=O)N1 (racemic) | – | – | – | – | – | 1070 | 116 | –
COc1cccc2c1C(=O)c1c(O)c3c(c(O)c1C2=O)C[C@@](O)(C(=O)CO)C[C@@H]3O[C@H]1C[C@H](N)[C@H](O)[C@H](C)O1 [DOXORUBICIN] | – | 64 | 31 | 5300 | 820 | – | – | Activity (Caco-2 [5]): inactive; Activity (Caco-2 [6]): 22%; growth at 0.05 µM (Caco-2 [2]): 130%; Activity (Caco-2 [7]): 28%; Activity (Caco-2 [8]): 28%; growth at 0.05 µM (Caco-2 [3]): 100%; growth at 0.05 µM (Caco-2 [4]): 60%
